Rows were chosen to be rich in hits. Some 3.5% of all compounds tested hit in one or more screens of this group.
MrgX1 antagonist: antagonists of human MrgX1 receptor | Q96LB2 | MRGX1-HEK293 calcium flux, Fluo-4, BAM8-22 antagonism; hits give low values | B-score at 10 µM | 310,000 tested, 1.3% active | AID 588676;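 active = calcium-response B-score plate-corrected more than 3 library SD below zero, starting fluorescence within 5 deviations, no agonist response on first addition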;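 also: peak minus trough fluorescence over baseline after final BAM8-22 challenge near maximal dose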
Target sequence (Q96LB2 whole entry, looked up): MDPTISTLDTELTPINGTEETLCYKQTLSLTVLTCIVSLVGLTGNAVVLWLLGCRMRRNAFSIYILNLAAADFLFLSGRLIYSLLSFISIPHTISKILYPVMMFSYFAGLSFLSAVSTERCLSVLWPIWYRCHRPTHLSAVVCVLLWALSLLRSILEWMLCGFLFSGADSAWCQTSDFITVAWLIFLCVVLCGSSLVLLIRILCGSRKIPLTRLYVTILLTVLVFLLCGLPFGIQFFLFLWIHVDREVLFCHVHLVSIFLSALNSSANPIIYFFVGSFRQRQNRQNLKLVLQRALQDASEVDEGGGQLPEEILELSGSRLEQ
RGS4 pot: RGS4 potentiation or activation; B-score at 10 µM; 310,000 tested, 0.92% active; HEK293 M3R/inducible RGS4, carbachol calcium flux Fluo4; hits give low values;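 active = B-score of the integrated calcium signal more than 4 SD below the library mean, with starting fluorescence not abnormally high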;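 also: negative B-score means reduced calcium response which marks RGS4 activation or potentiation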
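Test system: HEK293 cells with stable M3R and inducible RGS4; also added: carbachol at ECmax as muscarinic agonist stimulus; schedule: dye loading 30 min 37 °C, buffer rest 30 min RT; technique: kinetic calcium fluorescence imaging with Fluo4-AM dye, 2 µM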
RGS4 inh: human RGS4 inhibition. P49798. HEK293 M3R/RGS4 inducible, Fluo-4 calcium flux; hits give high values; triggered by carbachol at its EC20. B-score at 10 µM. 310,000 tested, 0.45% active. AID 463165;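 active = B-score, a plate-corrected calcium signal, over three deviations above library mean, with baseline fluorescence within five deviations of library mean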;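 also: RGS4 expression induced by doxycycline in cells with stable M3 receptor; B-score is computed from the integrated fluorescence ratio over baseline after carbachol; higher B-score means a larger calcium signal and so more RGS4 inhibition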
Target sequence (P49798 whole entry, looked up): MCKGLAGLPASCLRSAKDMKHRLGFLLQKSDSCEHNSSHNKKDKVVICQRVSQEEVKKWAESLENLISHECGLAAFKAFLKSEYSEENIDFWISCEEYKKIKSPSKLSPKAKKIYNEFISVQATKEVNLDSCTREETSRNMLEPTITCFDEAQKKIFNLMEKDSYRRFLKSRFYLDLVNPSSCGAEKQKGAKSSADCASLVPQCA
MrgX1 ag: activates human MrgX1 receptor signaling. Q96LB2. MrgX1-HEK293 cells, Fluo-4 calcium fluorescence, agonist mode; hits give high values. B-score at 10 µM. 310,000 tested, 0.44% active;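 active = calcium response B-score plate-corrected fluorescence ratio at least 3 library SD, with starting fluorescence B-score inside 5 SD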
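Material: HEK293 cells stably expressing human MrgX1 receptor | Quantity: 15,000 cells per well | Times: Cells plated overnight, dye loaded 0.5 h 37 °C, 0.5 h room temperature | Measured by: Kinetic Fluo-4 NW fluorescence of intracellular calcium | Control set: Positive and negative controls per plate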
MrgX1 allo act: human MrgX1 positive allosteric modulation, primary screen | Q96LB2 | MrgX1-HEK293, Fluo-4 calcium flux, FDSS; hits give high values | B-score at 10 µM | 310,000 tested, 0.63% active | AID 588675;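 active = plate-corrected calcium response at least 3 library SD above typical, normal starting fluorescence, not activating the receptor alone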;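 also: compound read alongside a low EC10 to EC30 dose of BAM8-22 agonist; peak minus trough fluorescence over baseline measured at the second addition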
MrgX1 ant reconf: confirmation of human MrgX1 receptor antagonists; shares compounds with MrgX1 antagonist; MrgX1-HEK293, BAM8-22 calcium flux, Fluo-4; hits give low values; remaining BAM8-22 calcium response % of control (hits give low values), % at 10 µM; 2,300 tested, 19% active;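 active = remaining agonist calcium response no higher than 100% minus 3 SD of agonist-only control wells, with starting fluorescence near control levels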;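 also: agonist BAM8-22 given at a near maximal EC90 to ECmax level; peak minus minimum fluorescence divided by baseline after agonist addition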
HEK293 Ca flux: activity in parental HEK293 cells lacking MrgX1 | shares compounds with MrgX1 antagonist | Fluo-4 calcium fluorescence, FDSS | fluorescence ratio F(max-min)/F0 at 10 µM | 4,000 tested, 2% active | AID 624111;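 active = duplicate-averaged calcium fluorescence ratio at least three times the standard deviation of buffer wells, a nonspecific response in parental cells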
HEK293 Ca counter: counter-screen for MrgX1 allosteric activators: effect in parental HEK293 cells. fluorescence ratio F(max-min)/F0 at 10 µM. 4,000 tested, 0.4% active. shares compounds with MrgX1 antagonist. parental HEK293 calcium flux, Fluo-4 fluorescence ratio; hits give high values;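 active = calcium fluorescence ratio, averaged over duplicates, at least 3 SD of the buffer-well ratio, meaning a nonspecific response in receptor-free cells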;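 also: untransfected parental HEK293 lacking MrgX1 used as counterscreen for MrgX1 allosteric activators; fluorescence change taken during the second addition on a kinetic imager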
HEK293 Ca cntr2: counter-screen for MrgX1 activators: effect in parental HEK293 cells | shares compounds with MrgX1 antagonist | fluorescence ratio F(max-min)/F0 at 10 µM | 4,000 tested, 8.7% active | Fluo-4 calcium fluorescence (FDSS); hits give high values;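 active = calcium fluorescence ratio at least three times the spread of buffer wells, meaning a non-specific response in parental cells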
An asterisk follows results filed as active; i = inactive; . = no result shown; ! = not confirmed by another sample.

SMILES | MrgX1 antagonist | RGS4 pot | RGS4 inh | MrgX1 ag | MrgX1 allo act | MrgX1 ant reconf | HEK293 Ca flux | HEK293 Ca counter | HEK293 Ca cntr2
COC(=O)c1cc(C#N)c(OC)nc1C | -5.1* | i | i | i | i | i | i | i | i
COc1ccc(NC(=O)c2ccc(Cl)c(S(=O)(=O)N3CCc4ccccc4C3)c2)cn1 | -5.5* | i | i | i | i | 38%* | i | i | i
Cc1cc(OCC(=O)NCC(c2cccs2)N2CCOCC2)ccc1C(C)C (centres undefined) | i | i | i | i | i | . | . | . | .
O=C(Nc1cccc(Cl)c1)C1CCCCC1 | -5.4* | . | . | i | i | i | i | i | i
Fc1cccc(Cl)c1CNCc1ccccc1Cl | i | i | i | i | i | . | . | . | .
CC(OC(=O)COc1cccc2c1OC(C)(C)C2)C(=O)Nc1ccc(S(N)(=O)=O)cc1 (centres undefined) | -5.4* | i | i | i | i | i | i | i | i
COc1cccc(OCC(=O)N(C)Cc2nc(-c3cccc(C)c3)no2)c1 | i | i | i | i | i | . | . | . | .
O=S(=O)(c1ccccc1)N1N=C(c2ccc(O)cc2)CC1c1ccco1 (centres undefined) | i | i | i | i | i | . | . | . | .
O=C(CNc1cccc(S(=O)(=O)N2CCOCC2)c1)Nc1ccccc1F | -5.1* | i | i | i | i | i | i | i | i
COc1ccc(-n2nc3c(c2NC(=O)C(C)Oc2ccccc2)CS(=O)(=O)C3)cc1 (centres undefined) | i | i | i | i | i | . | . | . | .
COc1ccc(OCC(=O)N/N=C(\C)CC(=O)Nc2cccc([N+](=O)[O-])c2)cc1 | -11* | i | i | i | i | i | i | i | i
CCOC(=O)c1ccc(-c2c(C(=O)OCC)oc3cc(O)c(CC)cc3c2=O)o1 | -4.8* | i | i | i | i | 80%* | i | i | i
CC(=O)c1cccc(NC(=O)C2CCCCC2)c1 | i | i | i | i | i | . | . | . | .
COc1ccccc1C(=O)NC(=S)NNC(=O)c1sc2ccccc2c1Cl | -12* | -9.1* | i | i | i | i | i | i | i
COc1ccc(C(=O)COC(=O)CCS(=O)(=O)c2ccc(C)cc2)c(OC)c1 | i | i | i | i | i | . | . | . | .
O=C(CCNC(=O)c1ccc(Cl)cc1)NCc1cccc(C(F)(F)F)c1 | -10* | i | i | i | i | i | i | i | i
O=C(c1nc2nc(-c3ccccc3)cc(C(F)(F)F)n2n1)N1CCOCC1 | -5.5* | i | i | i | i | 85%* | i | i | i
C=CCn1c(C)cc(C(=O)CSc2nc3ccccc3[nH]2)c1C | -6.7* | i | i | i | i | 71%* | i | i | i
CCN(CC)S(=O)(=O)c1ccc(OC)c(NC(=O)c2ccc3c(c2)OCO3)c1 | -7.6* | i | i | i | i | i | i | i | i
CN(c1ccccc1)S(=O)(=O)c1ccc(C(=O)NCc2ccccn2)cc1 | i | i | i | i | i | . | . | . | .
COC(=O)c1cnn(-c2ccccc2)c1N | i | i | i | i | i | . | . | . | .
N#CCCCSc1nnnn1-c1cccc(Cl)c1 | -5.8* | i | i | i | i | i | i | i | i
COc1ccc(-c2nc3c(c4nnc(SC(C)C(=O)Nc5ccccc5)n24)COC(C)(C)C3)cc1 (centres undefined) | -6.5* | i | i | i | i | i | i | i | i
COc1ccc(N2CCOCC2)c(NC(=O)COc2cccc(C)c2)c1 | i | i | i | i | i | . | . | . | .
O=C1CCC(C(=O)N2CCSCC2)CN1CCc1cccc(F)c1 (centres undefined) | i | i | i | i | i | . | . | . | .
SMILES | MrgX1 antagonist | RGS4 pot | RGS4 inh | MrgX1 ag | MrgX1 allo act | MrgX1 ant reconf | HEK293 Ca flux | HEK293 Ca counter | HEK293 Ca cntr2
O=C(COc1ncnc2sccc12)N1CCN(C(=O)c2ccco2)CC1 | i | i | i | i | i | . | . | . | .
O=C(Nc1ccc(Br)cc1)c1ccc(F)c(S(=O)(=O)NCc2cccs2)c1 | -5.3* | i | i | i | i | i | i | i | 47*
CCN(CC)CCn1c(=S)[nH]c2ccc(Br)cc2c1=O | i | i | i | i | i | . | . | . | .
Cc1ccccc1NC(=O)C1C2/C=C\CCCCC21 (centres undefined) | -4.5* | i | i | i | i | i | i | i | i
Cc1ccc(Cn2nc(C)c(NC(=O)c3nn(C)cc3Cl)c2C)cc1 | -10* | i | i | i | i | i | i | i | i
Cc1ccc(-c2ccc(/C=C3\SC(N4CCOCC4)=NC3=O)o2)cc1 | i | i | i | i | i | . | . | . | .
O=C(Nc1ccc(OCC(F)(F)C(F)F)c(C(F)(F)F)c1)c1ccccc1O | -5.7* | i | i | i | i | i | i | i | i
COc1ccc(C(=O)N2CCCc3ccccc32)cc1 | i | i | i | i | i | . | . | . | .
C[C@@H]1CC[C@]2(O[C@H](CCO)C[C@H](O)[C@H]2O)O1 | i | i | i | i | i | . | . | . | .
O=C(CSc1ccccn1)Nc1nc2ccccc2s1 | -7.6* | i | i | i | i | 85%* | i | i | i
COCCn1nnnc1C(c1cccs1)N1CCN(c2cc(C)ccc2C)CC1 (centres undefined) | -10* | i | i | i | i | i | i | i | i
CC(NC(=O)NC(N)=O)(C(F)(F)F)C(F)(F)F | -5.2* | i | i | i | i | i | i | i | i

Compound activity deposited in PubChem by Johns Hopkins Ion Channel Center.
